# Measurements reported in ChEMBL document CHEMBL1127783, “Sugar-linked dithiocarbamates as modulators of metabolic and genotoxic properties of N-nitroso compounds” (J Med Chem, 1994).
# What was measured:
# [1] = test system: Rattus norvegicus; test: Tested for urinary excretion of radioactivity of compound (1.5mmol/kg, ip) was administered 1 hr before and 5 hr after the treatment of [14C]-NDEA (28 mg/kg, 5 microCi/kg, ip) in experiment number 1; format: functional, organism-based
# Summary of the method: (§1)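 Male Sprague–Dawley rats, fasted overnight, two per group. Inhibitor 1.5 mmol/kg ip or saline, then [14C]NDEA 28 mg/kg (5 μCi/kg) ip 1 h later, then a second inhibitor dose. Rats kept 24 h in all-glass metabolism cages, urine collected into ice-cold flask with NaOH. Total urinary radioactivity and unchanged [14C]NDEA measured after extraction with internal standard; given as % of dose.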
# [2] = test system: Rattus norvegicus; test: Tested for urinary excretion of radioactivity of compound (1.5 mmol/kg, ip) was administered 1 h before and 5 h after the treatment of [14C]-NDEA (28 mg/kg, 5 microCi/kg, ip) in experiment number 2; format: functional, organism-based; summary of the method: as §1
# [3] = species on record: Rattus norvegicus; test: Tested in vitro for N-nitrosodimethylamine (NDMA) demethylase activity at 1 mM for 2 mM concentration of acetaldehyde; format: functional
# Summary of the method: (§2)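 Liver microsomal fraction from untreated male Sprague–Dawley rats with NADPH-generating system. NDMA substrate 0.1–1 mM; test compound 2–20 mM or DDTC 2 mM added. Formaldehyde and acetaldehyde formed measured as (2,4-dinitrophenyl)hydrazones. Mean ± SD of three separate experiments.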
# [4] = species on record: Rattus norvegicus; test: Tested in vitro for N-nitrosodimethylamine (NDMA) demethylase activity at 0.1 mM for 2 mM concentration of formaldehyde; format: functional; summary of the method: as §2
# [5] = test system: Rattus norvegicus; test: Tested for exhalation of 14CO2 of compound (1.5mmol/kg, ip) was administered 1 h before and 5 h after the treatment of [14C]NDEA (28 mg/kg, 5 microCi/kg, ip) in experiment number 2; format: functional
# Summary of the method: (§3)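 Male Sprague–Dawley rats (two per group) were fasted overnight. They received inhibitor or saline ip at 1.5 mmol/kg 1 h before and again after ip [¹⁴C]NDEA (28 mg/kg, 5 μCi/kg). Animals were then kept 24 h in an all-glass metabolism cage with air flow of 32 L/h. Exhaled air was dried over H₂SO₄, ¹⁴CO₂ was trapped in 1 N NaOH and counted, and the result is expressed as % of the given dose.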
# [6] = test system: Rattus norvegicus; test: Tested for unchanged NDEA 24 h administration of [14C]-NDEA in urine in experiment number 1; format: functional; summary of the method: as §1
# [7] = species on record: Rattus norvegicus; test: Tested in vitro for N-nitrosodimethylamine (NDMA) demethylase activity at 0.5 mM for 2 mM concentration of acetaldehyde; format: functional; summary of the method: as §2
# [8] = species on record: Rattus norvegicus; test: Tested in vitro for N-nitrosodimethylamine (NDMA) demethylase activity at 0.1 mM for 2 mM concentration of acetaldehyde; format: functional; summary of the method: as §2
# [9] = species on record: Rattus norvegicus; test: Tested in vitro for N-nitrosodimethylamine (NDMA) demethylase activity at 0.1 mM for 0 mM concentration of acetaldehyde; format: functional; summary of the method: as §2
# [10] = test system: Rattus norvegicus; test: Tested for exhalation of 14CO2 of compound (1.5mmol/kg, ip) was administered 1 h before and 5 h after the treatment of [14C]NDEA (28 mg/kg, 5 microCi/kg, ip) in experiment number 1; format: functional; summary of the method: as §3
# [11] = species on record: Rattus norvegicus; test: Tested in vitro for N-nitrosodimethylamine (NDMA) demethylase activity at 0.5 mM for 2 mM concentration of formaldehyde; format: functional; summary of the method: as §2
# [12] = species on record: Rattus norvegicus; test: Tested in vitro for N-nitrosodimethylamine (NDMA) demethylase activity at 1 mM for 2 mM concentration of formaldehyde; format: functional; summary of the method: as §2
# [13] = species on record: Rattus norvegicus; test: Tested in vitro for N-nitrosodimethylamine (NDMA) demethylase activity at 0.1 mM for 0 mM concentration of formaldehyde; format: functional; summary of the method: as §2
structure (smiles),measurement,setting,value
CCN(CC)C(=S)[S-].[Na+] [DITIOCARB SODIUM],Radioactivity in urine,[1],20.7%
same,Radioactivity in urine,[2],17.8%
same,Acetaldehyde,[3],0.06 nM (mg of protein)-1
same,Formaldehyde,[4],0.6 nM (mg of protein)-1
same,Exhal+B1718ation of 14CO2,[5],20.5%
same,Unchanged NDEA,[6],15.7%
same,Acetaldehyde,[7],0.6 nM (mg of protein)-1
same,Acetaldehyde,[8],2.2 nM (mg of protein)-1
same,Acetaldehyde,[9],0 nM (mg of protein)-1
same,Exhal+B1718ation of 14CO2,[10],17.2%
same,Formaldehyde,[11],0.3 nM (mg of protein)-1
same,Formaldehyde,[12],0 nM (mg of protein)-1
same,Formaldehyde,[13],4.8 nM (mg of protein)-1
